# The list is a sample of the results.
# PGC1a Ac signal = raises PGC1a acetylation signal in U2OS cells; U2OS PGC1a acetylation AlphaScreen, overnight; activation, % at 15.6 µM; hit rate 0.21% among 350,000; AID 651723;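 active means every replicate reaching activation of at least 50%, whatever the mean replicate activation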;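 further: hits raise the AlphaScreen acetylation signal above neutral controls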
#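 detection = AlphaScreen lysate read | assay system = U2OS cells expressing flag-PGC1a plus GCN5 | input = 7000 cells/well | dosing = one concentration | times = compound overnight at 37 °C, each detection step 1 h RT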
# Active calls of the source: *.
SMILES,PGC1a Ac signal
Cc1ccc(S(=O)(=O)N(CC2CO2)c2ccccc2[N+](=O)[O-])cc1 (configuration not stated),-79
O=C1C(c2ccccc2)C(c2ccccc2)NC(c2ccccc2)C1c1ccccc1 (configuration not stated),55*
NC(=S)N/N=C/c1cccc(O)c1O,76*
CCc1c(C)nc(SCC(=O)Nc2ccc3c(c2)OCCO3)[nH]c1=O,-46
O=C(NC[C@@H]1N[C@@H](CO)[C@H]1c1ccc(C2=CCCCC2)cc1)c1ccc(F)cc1,66*
CC(=O)Nc1nc(C)c(Oc2ccc(Cl)cc2)c(=O)[nH]1,-45
CCc1nc(SCC(=O)N2c3ccccc3Sc3ccccc32)c2ccccc2n1,-43
Cc1ccc(/C=C2/CNC/C(=C/c3ccc(C)cc3)C2=O)cc1,-74
O=c1[nH][nH]c(-c2ccccc2)c1C=Nc1ccccc1Cl,-41
CC(C)c1ccc(-c2nnn(CC(=O)N3CCCCC3)n2)cc1,-40
COCC(=O)Nc1ccc2c(c1)OC[C@@H](C)N(CCc1ccccc1)C[C@H](C)[C@H](OC)CN(C)C2=O,-46
CC(=O)Nc1ccc(Sc2ccc([N+](=O)[O-])o2)cc1,438*
O=C1C=CCCN1C(=O)/C=C/c1cccc(Br)c1,-46
COc1ccc(C)cc1NS(=O)(=O)c1ccc(NC(=O)CN(c2cc([N+](=O)[O-])ccc2C)S(C)(=O)=O)cc1,474*
CCCOc1cccc(C(=O)Nc2cc(NC(=O)c3ccco3)ccc2OC)c1,61*
O=C(O)c1cc(O)c2c(c1)C(=O)c1cccc(O)c1C2=O,-67
CC(C)C(=O)Nc1ccc(NC(=O)c2ccc([N+](=O)[O-])cc2Cl)cc1,-52
O=C(Nc1cc(C(F)(F)F)ccc1N1CCOCC1)c1ccccc1,63*
COc1ccccc1C#Cc1ccc([C@H]2[C@H](C#N)N(C(=O)C3CCCC3)[C@H]2CO)cc1,-65
Clc1ccccc1CN1CCSCC1,-47
C#CCN(C[C@@H]1[C@@H](OC(=O)NCCCCCC)[C@@H](OC(=O)NCCCCCC)Cn2c(=O)ccc(=O)n21)S(=O)(=O)c1ccc(C)cc1,-92
CC(=O)Nc1sc2c(c1-c1nc3ccccc3s1)CN(C(C)C)CC2,-52
Cc1cc(C)c(C#N)c(N2CCN(c3ccccc3)CC2)n1,-49
C[C@@H]1CN([C@H](C)CO)C(=O)c2cccc(NC(=O)C3CCCCC3)c2O[C@@H]1CN(C)CC1CCCCC1,-55
O=C(Cn1ncc(Cl)c(Cl)c1=O)NCC1CCCCC1,151*
SMILES,PGC1a Ac signal
CC(c1ccccc1)N1C(=O)NC(NC(=O)c2cccnc2)(C(F)(F)F)C1=O (configuration not stated),74*
C#CC(=O)N(c1ccc(OC)cc1OC)C(C(=O)NC1CCCC1)c1cccs1 (configuration not stated),-95
Cc1ccc(NC(=S)c2ccncc2)c(C)c1,164*
CCOC(=O)C1=CC[C@@H](c2ccc(OC)cc2)N(S(=O)(=O)c2ccc(C)cc2)[C@H]1CC,90*
O=C(OCn1ncc(Br)c(Br)c1=O)c1ccc(F)cc1,-37
CCN(CC)S(=O)(=O)c1cccc(-c2nnc(SCc3ncc(-c4ccccc4)o3)n2C)c1,-43
O=P(COCCOCCOCCOCP(=O)(c1ccccc1)c1ccccc1)(c1ccccc1)c1ccccc1,-44
O=C1C=CCCN1C(=O)/C=C/c1cccc(C(F)(F)F)c1,-78
Cc1ccc(C)c(NC(=S)Nc2cccc3cnccc23)c1,-51
CC(=O)Nc1ccc(NC(=O)c2cc(=O)c3ccccc3o2)cc1,-42
Oc1ccccc1/C=N/Nc1nc2ccccc2o1,-41
C[C@@H]1CN([C@H](C)CO)C(=O)Cc2cc(NC(=O)Nc3ccccc3)ccc2O[C@H]1CN(C)Cc1ccccc1,-61
Cc1cc(Nc2ccccc2)cc(=O)n1C,-59
COc1cc(/C=N/NC(=O)c2ccc(O)cc2)ccc1OCC(=O)Nc1cccc([N+](=O)[O-])c1,-52
CCOC(=O)C1=C[C@@H](C(C)(C)C)N(S(=O)(=O)c2ccc(C)cc2)[C@H]1c1cccc2ccccc12,100*
CCOc1ccc(CC(=O)Nc2ccc(NC(=O)c3ccco3)cc2)cc1OCC,133*
Cc1ccc(-n2c(SCC(N)=O)nnc2-c2ccc(S(=O)(=O)N3CCCCC3)cc2)c(C)c1,63*
COc1ccc2c(c1)sc1nc(-c3ccccc3)cn12,71*
CCCCCCCCCCCCS[C@H]1CS(=O)(=O)C[C@@H]1O,-43
COC(=O)c1ccc(Cl)c(NC(C)=O)c1,-47
O=C(O)Cn1cc(C(=O)C(F)(F)F)c2ccccc21,-45
CC(Nc1ccccc1)c1cc(Cl)ccc1O (configuration not stated),-48
Cc1ccc(/C=N/N2CCN(Cc3ccccc3)CC2)cc1,-54
COc1ccc(OCCc2nnc(N)s2)cc1,-43
